We go through 73 sequences from the array DNA melting data of Ke et al. (doi:10.1101/2024.01.08.574731).

Series [1] is described as follows: melting temperature; fluorescence melt of hairpins on a sequencing array, two-state fit, raised by 9.35 °C to match UV melts. Conditions: sodium 0.088 M. A digest of the protocol:
(§1)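 Bootstrapped two-state fits yielded melting temperature and folding enthalpy for library hairpins. Cy3 fluorescence, with annealed Cy3 and quencher oligos, was imaged on a sequenced MiSeq flow cell in 50 mM Na-HEPES pH 8.0, 25 mM NaCl in 2.5 °C steps up to 60 °C, and normalised to pre-quench Cy3 and to control constructs. Four replicates were combined by inverse variance, and fitted temperatures were raised by 9.35 °C to match UV melts.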

Series [2] can be described thus: folding enthalpy; higher = less favourable; fluorescence melt of hairpins on a sequencing array, two-state fit. The note with it: sodium 0.088 M. A digest of the protocol: as §1

GGCGTTCCGAAAGGAGCC (((..(((....)))))): the Tm in series [1] came to 51.7 °C. Further, in series [2], the folding enthalpy was -20.5 kcal/mol.
Regarding GGCGTTCGAAAGAAGCC (((.(((....)))))), the Tm in series [1] is 50.8 °C. Further, the folding enthalpy in series [2] is -23.2 kcal/mol.
Taken in the same sequence, the figures for GGCGTTCGAAAGAAGGCC (((.(((....))).))) were 61.1 °C and -39.4 kcal/mol.
As to GGCGTTGCGAAAGCAGCC (((..(((....)))))), the Tm in series [1] came out at 63.1 °C. Besides, the folding enthalpy in series [2] was -32.3 kcal/mol.
As to GGCTAACGAAAGTTGCC (((.(((....)))))), the Tm in series [1] turned out to be 54 °C. The folding enthalpy in series [2] is -30 kcal/mol.
For GGCTAAGGAAACCTAGCC (((((.(....).))))), in series [1], the Tm amounted to 46.6 °C. The folding enthalpy in series [2] is -31.5 kcal/mol.
The matching figures for GGCTAAGGAAACTTAGCC (((((((....))))))): 60.8 °C and -37.7 kcal/mol.
As for GGCTACACGAAAGTGGCC (((..(((....)))))), in series [1], the Tm came out at 51.6 °C. Besides, the folding enthalpy in series [2] is -24.3 kcal/mol.
For the sequence GGCTACGAAAGTAAGGCC ((((((....)))..))), in series [1], the Tm is 48.2 °C. Also, the folding enthalpy in series [2] was -23.3 kcal/mol.
Taken in the same sequence, the figures for GGCTACGAAAGTACGCC ((((((....))).))) were 53.5 °C and -33.4 kcal/mol.
GGCTACGAAAGTAGAGCC ((((((....)))..))): the Tm in series [1] came out at 49.5 °C. In addition, the folding enthalpy in series [2] was -20 kcal/mol.
As to GGCTACGAAAGTATCGCC ((((((....)))..))), the Tm in series [1] was determined as 40.6 °C. Also, in series [2], the folding enthalpy was -22.5 kcal/mol.
Take GGCTACGGAAACGTGGCC (((.(((....))).))): in series [1], the Tm came out at 60.1 °C. In addition, in series [2], the folding enthalpy is -47.4 kcal/mol.
On to GGCTAGACGAAAGTCGCC (((..(((....)))))), for which the Tm in series [1] was found to be 53.4 °C. The folding enthalpy in series [2] is -25.2 kcal/mol.
In the case of GGCTATGAAAATAGCC ((((((....)))))), in series [1], the Tm stood at 59.1 °C. The folding enthalpy in series [2] was -45.7 kcal/mol.
GGCTATGGAAACATAGCC (((((((....))))))): the Tm in series [1] is 66.1 °C. Moreover, the folding enthalpy in series [2] is -37.6 kcal/mol.
With GGCTATGGAAACATGGTC (.(.(((....))).).), in series [1], the Tm turned out to be 35.7 °C. The folding enthalpy in series [2] was -23.9 kcal/mol.
As for GGCTATGGAAACGTAGCC (((((.(....).))))), the Tm in series [1] was determined as 52.6 °C. In addition, the folding enthalpy in series [2] is -46 kcal/mol.
For the sequence GGCTATGGAAACGTAGTC (.(((.(....).))).), the Tm in series [1] stood at 32.3 °C. In series [2], the folding enthalpy was -18.6 kcal/mol.
For the sequence GGCTATTCGAAAGAAGCC (((..(((....)))))), in series [1], the Tm is 37.7 °C. For the same sequence, in series [2], the folding enthalpy was -25.2 kcal/mol.
With GGCTCACGAAAGTGTGCC (((.(((....))).))), the Tm in series [1] is 64.3 °C. In addition, the folding enthalpy in series [2] was -30.8 kcal/mol.
The matching figures for GGCTCAGGAAACTAAGCC ((((.((....)).)))): 39 °C and -29.1 kcal/mol.
As to GGCTCAGGAAACTGGGCC (((.(((....))).))), the Tm in series [1] is 58.3 °C. For the same sequence, the folding enthalpy in series [2] is -43.7 kcal/mol.
Turning to GGCTCCCGAAAGGGGCC (((.(((....)))))), in series [1], the Tm amounted to 68 °C. Further, the folding enthalpy in series [2] was -30.1 kcal/mol.
As to GGCTCCGAAAGGACCGCC ((((((....)))..))), the Tm in series [1] came out at 53.3 °C. Moreover, in series [2], the folding enthalpy is -19.8 kcal/mol.
As for GGCTCCGAAAGGAGAGCC ((((((....)))..))), the Tm in series [1] came out at 55.6 °C. In series [2], the folding enthalpy is -20.7 kcal/mol.
For GGCTCCGAAAGGATTGCC ((((((....)))..))), the Tm in series [1] came out at 48.7 °C. The folding enthalpy in series [2] is -19.6 kcal/mol.
As for GGCTCGGGAAACCGAGTC (.(((((....))))).), the Tm in series [1] stood at 61.5 °C. In addition, the folding enthalpy in series [2] is -29.9 kcal/mol.
As for GGCTCGGGAAACTGAGCC (((((.(....).))))), in series [1], the Tm worked out at 61.4 °C. The folding enthalpy in series [2] was -61.1 kcal/mol.
Take GGCTCTCGAAAGAGGCC (((.(((....)))))): in series [1], the Tm came to 56.9 °C. In addition, the folding enthalpy in series [2] was -43 kcal/mol.
As to GGCTCTGGAAACAGGGTC (.(.(((....))).).), the Tm in series [1] came to 37.5 °C. For the same sequence, the folding enthalpy in series [2] is -29.6 kcal/mol.
As for GGCTCTGGAAACGGAGTC (.(((.(....).))).), the Tm in series [1] stood at 40 °C. Moreover, the folding enthalpy in series [2] was -30.2 kcal/mol.
With GGCTGACGAAAGTCCGCC (((.(((....))).))), in series [1], the Tm was 58.6 °C. The folding enthalpy in series [2] is -36.6 kcal/mol.
Take GGCTGAGCGAAAGCTGCC (((..(((....)))))): the Tm in series [1] stood at 51.6 °C. The folding enthalpy in series [2] was -20 kcal/mol.
As for GGCTGCCCGAAAGGGGCC (((..(((....)))))), the Tm in series [1] turned out to be 47.6 °C. The folding enthalpy in series [2] is -13.7 kcal/mol.
For the sequence GGCTGCGAAAGCAAAGCC ((((((....)))..))), in series [1], the Tm was 61.3 °C. Further, the folding enthalpy in series [2] was -24.7 kcal/mol.
On to GGCTGCGAAAGCAACGCC ((((((....)))..))), for which, in series [1], the Tm came out at 56.6 °C. In series [2], the folding enthalpy is -22.1 kcal/mol.
As to GGCTGCGAAAGCAGAGCC ((((((....)))..))), the Tm in series [1] turned out to be 60.1 °C. The folding enthalpy in series [2] is -16.3 kcal/mol.
For GGCTGCGAAAGCAGTGCC ((((((....)))..))), in series [1], the Tm is 51.7 °C. Besides, the folding enthalpy in series [2] was -12.1 kcal/mol.
In the case of GGCTGCGGAAACGCAGTC (.(((((....))))).), the Tm in series [1] turned out to be 66.1 °C. Besides, the folding enthalpy in series [2] is -22.4 kcal/mol.
Regarding GGCTGGCCGAAAGGCGCC (((..(((....)))))), the Tm in series [1] was 61 °C. The folding enthalpy in series [2] is -16.4 kcal/mol.
The matching figures for GGCTGTCGAAAGACGCC (((.(((....)))))): 61.1 °C and -31.2 kcal/mol.
As for GGCTGTGGAAACACAACC ((.((((....)))).)), the Tm in series [1] is 44.4 °C. In addition, the folding enthalpy in series [2] is -31.5 kcal/mol.
As to GGCTGTGGAAACGCAGCC (((((.(....).))))), in series [1], the Tm amounted to 63.4 °C. In series [2], the folding enthalpy was -48.6 kcal/mol.
Consider GGCTGTGGAAACGCAGTC (.(((.(....).))).), for which the Tm in series [1] is 42.4 °C. In series [2], the folding enthalpy is -23.4 kcal/mol.
In the case of GGCTGTTCGAAAGAAGCC (((..(((....)))))), the Tm in series [1] was 38.2 °C. Moreover, the folding enthalpy in series [2] is -20.9 kcal/mol.
Taken in the same sequence, the figures for GGCTTACGAAAGTACGCC (((.(((....))).))) were 52.9 °C and -48 kcal/mol.
Taken in the same sequence, the figures for GGCTTAGCGAAAGCTGCC (((..(((....)))))) were 52.5 °C and -23 kcal/mol.
The matching figures for GGCTTAGGAAACCAAGCC (((((.(....).))))): 47.4 °C and -31.4 kcal/mol.
With GGCTTATCGAAAGATGCC (((..(((....)))))), in series [1], the Tm was found to be 39.8 °C. For the same sequence, the folding enthalpy in series [2] was -24.1 kcal/mol.
As to GGCTTCACGAAAGTGGCC (((..(((....)))))), the Tm in series [1] came out at 45.2 °C. Further, the folding enthalpy in series [2] is -19.6 kcal/mol.
In the case of GGCTTCGAAAGAAAGCC ((((((....))).))), in series [1], the Tm was found to be 55 °C. Further, in series [2], the folding enthalpy was -38.1 kcal/mol.
In the case of GGCTTCGAAAGAAAGGCC ((((((....)))..))), the Tm in series [1] was 43.4 °C. Further, the folding enthalpy in series [2] is -26 kcal/mol.
Regarding GGCTTCGAAAGAACTGCC ((((((....)))..))), in series [1], the Tm came out at 36.7 °C. The folding enthalpy in series [2] was -21.5 kcal/mol.
For GGCTTCGAAAGAATGCC ((((((....))).))), the Tm in series [1] is 50.7 °C. Besides, the folding enthalpy in series [2] was -27.9 kcal/mol.
Taken in the same sequence, the figures for GGCTTCGAAAGAATTGCC ((((((....)))..))) were 35.4 °C and -23.3 kcal/mol.
Taken in the same sequence, the figures for GGCTTGGGAAACCGAGCC ((((.((....)).)))) were 58.5 °C and -54.1 kcal/mol.
Take GGCTTGGGAAACTAAGCC (((((.(....).))))): the Tm in series [1] was 52.2 °C. The folding enthalpy in series [2] is -45.5 kcal/mol.
GGCTTGGGAAACTGAGCC ((((..(....)..)))): the Tm in series [1] was 45.7 °C. Besides, the folding enthalpy in series [2] was -32.9 kcal/mol.
For the sequence GGCTTTCCGAAAGGAGCC (((..(((....)))))), in series [1], the Tm worked out at 45.2 °C. In series [2], the folding enthalpy is -24.5 kcal/mol.
The matching figures for GGCTTTCGAAAGAAGCC (((.(((....)))))): 52.8 °C and -41.6 kcal/mol.
In the case of GGCTTTGAAAAAAGCC ((((((....)))))), in series [1], the Tm amounted to 57.6 °C. Further, in series [2], the folding enthalpy is -38.5 kcal/mol.
Consider GGGAAACCGAAAGGTCCC (((..(((....)))))), for which, in series [1], the Tm came to 46.6 °C. For the same sequence, the folding enthalpy in series [2] was -19.7 kcal/mol.
The matching figures for GGGAAACGAAAGTTACCC (((.(((....))).))): 50.7 °C and -29.5 kcal/mol.
Turning to GGGAAACGAAAGTTGCCC (((.(((....))).))), in series [1], the Tm came out at 56.6 °C. Also, the folding enthalpy in series [2] is -43.9 kcal/mol.
Taken in the same sequence, the figures for GGGAAAGAAATTTCCC ((((((....)))))) were 48.7 °C and -27.4 kcal/mol.
Regarding GGGAAAGGAAACCTTCCC (((((.(....).))))), the Tm in series [1] turned out to be 39.2 °C. The folding enthalpy in series [2] was -28.2 kcal/mol.
Consider GGGAAATCGAAAGATCCC (((..(((....)))))), for which, in series [1], the Tm is 36 °C. Besides, the folding enthalpy in series [2] was -21.6 kcal/mol.
Regarding GGGAACCGAAAGGTCCC (((.(((....)))))), in series [1], the Tm stood at 57.3 °C. For the same sequence, the folding enthalpy in series [2] was -20.9 kcal/mol.
As to GGGAACGAAAGTTTCCC ((((((....))).))), the Tm in series [1] is 52.9 °C. Further, in series [2], the folding enthalpy was -31.5 kcal/mol.
Consider GGGAACGAAAGTTTCCCC ((((((....)))..))), for which the Tm in series [1] was found to be 53.5 °C. The folding enthalpy in series [2] is -19.9 kcal/mol.
Take GGGAACGGAAACATTCCC (((((.(....).))))): the Tm in series [1] was 39.4 °C. The folding enthalpy in series [2] was -32.6 kcal/mol.
Taken in the same sequence, the figures for GGGAACTCGAAAGAGCCC (((..(((....)))))) were 37.8 °C and -20.3 kcal/mol.
